Source: ChEMBL document CHEMBL1127349, “6,7,8,9-Tetrahydro-N,N-di-n-propyl-3H-benzindol-8-amines. Derivatives as potent and orally active serotonin 5-HT1A receptor agonists” (J Med Chem, 1994)
Activity calls are given as the source filed them. No cut-off for these calls is given here.

Columns and labels:
Rattus norvegicus [1] = assay: The concentration yielding a half maximal decrease of the DOPA was determined in rat brain hemispheres; inactive at 45 umol/kg; format: functional, organism-based
Outline: (§1)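 Reserpine-pretreated (5 mg/kg sc, 18 h) male Sprague-Dawley rats, 200–300 g; compounds in saline given sc. DOPA and 5-HTP in limbic system, striatum and hemispheres measured by HPLC with electrochemical detection. Dose–response curves of 4–6 doses (n = 4) per area, fitted to variable-slope sigmoid on log data to give ED50.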

Rattus norvegicus [2] = assay: The concentration yielding a half maximal decrease of the DOPA was determined in rat limbic system; inactive at 45 umol/kg; format: functional, organism-based
Rattus norvegicus [3] = assay: Motor activity was measured by motility testing on injecting the compound subcutaneously into rats at the dose of 0.02 umol/kg (1a) and 3.5 umol/kg (1b)
Rattus norvegicus [4] = assay: The concentration yielding a half maximal decrease of the DOPA was determined in rat brain striatum; inactive at 45 umol/kg; format: functional, organism-based
Rattus norvegicus [5] = species: Rattus norvegicus; assay: Log concentration to inhibit DOPA accumulation was determined in rat brain striatum; format: functional; outline: as §1
Rattus norvegicus [6] = species: Rattus norvegicus; assay: The concentration yielding a half maximal decrease of the DOPA was determined in rat brain striatum.; format: functional
Rattus norvegicus [7] = species: Rattus norvegicus; assay: The concentration yielding a half maximal decrease of the DOPA was determined in rat limbic system.; format: functional
Rattus norvegicus [8] = species: Rattus norvegicus; assay: Log concentration to inhibit 5-HTP accumulation was determined in rat brain striatum; format: functional; outline: as §1
Rattus norvegicus [9] = species: Rattus norvegicus; assay: Log concentration to inhibit 5-HTP accumulation was determined in rat brain hemispheres; format: functional; outline: as §1
Rattus norvegicus [10] = species: Rattus norvegicus; assay: The concentration yielding a half maximal decrease of the 5-HTP was determined in rat brain hemispheres.; format: functional
Rattus norvegicus [11] = assay: Motor activity was measured by motility testing on injecting the compound subcutaneously into rats at the dose of 12.5 umol/kg; format: functional
Outline: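 Rats given reserpine 5 mg/kg sc 18 h beforehand, then test compound sc in neck (n = 4). Placed singly in photocell motility meters straight after dosing; counts recorded for 30 min, gross behaviour observed throughout. Value as counts/30 min with SEM.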

Rattus norvegicus [12] = species: Rattus norvegicus; assay: Log concentration to inhibit DOPA accumulation was determined in rat limbic system; format: functional; outline: as §1
Rattus norvegicus [13] = assay: The concentration yielding a half maximal decrease of the DOPA was determined in rat brain hemispheres; Inactive at 50 umol/kg; format: functional, organism-based; outline: as §1
[14] = molecular target: T1, 5-hydroxytryptamine receptor 1A (Rattus norvegicus, UniProt P19327); assay: Displacement of the radioligand [3H]8-OH-DPAT from 5-hydroxytryptamine 1A receptor
T1 sequence (P19327 whole entry): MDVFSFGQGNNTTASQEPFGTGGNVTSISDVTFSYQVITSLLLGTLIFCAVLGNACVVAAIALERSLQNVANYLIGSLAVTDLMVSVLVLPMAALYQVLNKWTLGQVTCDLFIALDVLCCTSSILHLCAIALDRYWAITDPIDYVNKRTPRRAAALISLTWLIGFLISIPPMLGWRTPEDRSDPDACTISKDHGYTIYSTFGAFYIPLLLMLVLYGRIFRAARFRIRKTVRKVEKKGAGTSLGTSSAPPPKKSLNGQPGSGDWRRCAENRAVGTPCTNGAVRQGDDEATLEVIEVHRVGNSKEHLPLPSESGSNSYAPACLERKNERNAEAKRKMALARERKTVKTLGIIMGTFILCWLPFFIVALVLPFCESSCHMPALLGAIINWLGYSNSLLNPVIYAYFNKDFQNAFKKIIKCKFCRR
Outline: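 Rat whole brain minus brain stem and cerebellum, washed membranes in 50 mM Tris pH 8.0 with 120 mM NaCl, 4 mM CaCl2, 4 mM MgCl2, 10 μM pargyline. Nonspecific with 10 μM 5-HT. IC50 by semilog linear regression, Ki via Cheng–Prusoff; 3–7 experiments, triplicates.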

Rattus norvegicus [15] = species: Rattus norvegicus; assay: The concentration yielding a half maximal decrease of the 5-HTP was determined in rat limbic system.; format: functional
D(2) dopamine receptor = D(2) dopamine receptor (Rattus norvegicus, UniProt P61169); assay: Displacement of the radioligand [3H]spiperone from D2 receptor
Sequence of D(2) dopamine receptor (P61169 whole entry): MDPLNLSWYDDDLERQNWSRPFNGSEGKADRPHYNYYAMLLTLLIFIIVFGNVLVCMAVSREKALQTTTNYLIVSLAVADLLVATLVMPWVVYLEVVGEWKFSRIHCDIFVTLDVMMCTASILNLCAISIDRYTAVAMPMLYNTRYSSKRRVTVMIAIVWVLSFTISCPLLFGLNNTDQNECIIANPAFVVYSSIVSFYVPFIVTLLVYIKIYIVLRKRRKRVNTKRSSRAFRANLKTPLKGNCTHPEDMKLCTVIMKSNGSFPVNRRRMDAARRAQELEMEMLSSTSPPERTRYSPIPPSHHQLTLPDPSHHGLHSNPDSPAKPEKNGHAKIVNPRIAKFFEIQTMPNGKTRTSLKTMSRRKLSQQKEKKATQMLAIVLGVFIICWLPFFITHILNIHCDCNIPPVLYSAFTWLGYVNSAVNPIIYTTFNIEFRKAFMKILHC
Outline: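 Rat striatal membranes in 50 mM potassium phosphate buffer, incubated with 0.5 nM [3H]spiperone (3 mg tissue) 10 min at 37 °C. Nonspecific binding defined with 10 μM 6,7-ADTN. IC50 converted to Ki by Cheng–Prusoff; 3–7 experiments, each concentration in triplicate.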

Rattus norvegicus [16] = species: Rattus norvegicus; assay: Log concentration to inhibit 5-HTP accumulation was determined in rat limbic system; format: functional; outline: as §1
Rattus norvegicus [17] = species: Rattus norvegicus; assay: The concentration yielding a half maximal decrease of the 5-HTP was determined in rat brain striatum.; format: functional
Rattus norvegicus [18] = assay: The concentration yielding a half maximal decrease of the 5-HTP was determined in rat brain hemispheres; Partial response at 50 umol/kg; format: functional, organism-based; outline: as §1
Rattus norvegicus [19] = assay: The concentration yielding a half maximal decrease of the DOPA was determined in rat limbic system; Partial response at 50 umol/kg; format: functional, organism-based
Rattus norvegicus [20] = assay: The concentration yielding a half maximal decrease of the DOPA was determined in rat brain striatum; Partial response at 50 umol/kg; format: functional, organism-based
Rattus norvegicus [21] = assay: The concentration yielding a half maximal decrease of the 5-HTP was determined in rat brain striatum; inactive at 50 umol/kg; format: functional, organism-based; outline: as §1
Rattus norvegicus [22] = assay: The concentration yielding a half maximal decrease of the 5-HTP was determined in rat limbic system; inactive at 50 umol/kg; format: functional, organism-based; outline: as §1
Rattus norvegicus [23] = assay: The concentration yielding a half maximal decrease of the DOPA was determined in rat brain hemispheres; inactive at 50 umol/kg; format: functional, organism-based; outline: as §1
Rattus norvegicus [24] = assay: The concentration yielding a half maximal decrease of the 5-HTP was determined in rat brain hemispheres; inactive at 50 umol/kg; format: functional, organism-based; outline: as §1
Rattus norvegicus [25] = assay: The concentration yielding a half maximal decrease of the DOPA was determined in rat brain striatum; Partial response 50 umol/kg; format: functional, organism-based
Rattus norvegicus [26] = assay: The concentration yielding a half maximal decrease of the DOPA was determined in rat limbic system; Partial response 50 umol/kg; format: functional, organism-based
Rattus norvegicus [27] = assay: The concentration yielding a half maximal decrease of the DOPA was determined in rat brain hemispheres; Partial response at 50 umol/kg; format: functional, organism-based; outline: as §1
Rattus norvegicus [28] = assay: The concentration yielding a half maximal decrease of the DOPA was determined in rat brain hemispheres; Inactive at 3.1 umol/kg; format: functional, organism-based; outline: as §1
Rattus norvegicus [29] = assay: The concentration yielding a half maximal decrease of the DOPA was determined in rat brain striatum; Inactive at 3.1 umol/kg; format: functional, organism-based

SMILES	ED50 (Rattus norvegicus [7]) [µmol/kg]	pED50 (Rattus norvegicus [8])	pED50 (Rattus norvegicus [9])	ED50 (Rattus norvegicus [10]) [µmol/kg]	Activity (Rattus norvegicus [11]) [Counts 30min-1]	pED50 (Rattus norvegicus [12])	Ki [14] [nM]	ED50 (Rattus norvegicus [15]) [µmol/kg]	Ki (D(2) dopamine receptor) [nM]	pED50 (Rattus norvegicus [16])	ED50 (Rattus norvegicus [17]) [µmol/kg]	ED50 (Rattus norvegicus [21])	ED50 (Rattus norvegicus [22])	ED50 (Rattus norvegicus [23])	also measured
CCCN(CCC)C1CCc2cccc(O)c2C1 (centres undefined) [8-OH-DPAT]	–	–	–	–	–	–	–	–	–	–	–	–	–	–	ED50 (Rattus norvegicus [1]): inactive; ED50 (Rattus norvegicus [2]): inactive; Counts/30 min (Rattus norvegicus [3]): 66; ED50 (Rattus norvegicus [4]): inactive
CCCN(CCC)[C@H]1CCc2ccc3[nH]cc(C#N)c3c2C1	42	7.05	6.81	0.15	300	4.37	2.9	0.12	8020	7.93	0.089	–	–	–	pED50 (Rattus norvegicus [5]): 4.29; ED50 (Rattus norvegicus [6]): 52 µmol/kg; ED50 (Rattus norvegicus [13]): inactive
CCCN(CCC)C1CCc2ccc3cc[nH]c3c2C1 (centres undefined)	–	–	–	–	119	–	220	–	145	–	–	inactive	inactive	inactive	ED50 (Rattus norvegicus [18]): Weak activity; ED50 (Rattus norvegicus [19]): Weak activity; ED50 (Rattus norvegicus [20]): Weak activity
CCCN(CCC)C1CCc2ccc3c(c2C1)N(C=O)CC3 (centres undefined)	–	–	–	–	–	–	550	–	> 16000	–	–	inactive	inactive	inactive	ED50 (Rattus norvegicus [24]): inactive; ED50 (Rattus norvegicus [25]): Weak activity; ED50 (Rattus norvegicus [26]): Weak activity
CCCN(CCC)[C@@H]1CCc2ccc3[nH]ccc3c2C1	–	–	–	–	82	–	–	–	–	–	–	–	–	–	–
CCCN(CCC)C1CCc2ccc3c(c2C1)NCC3 (centres undefined)	–	–	–	–	–	–	410	–	650	–	–	inactive	inactive	inactive	ED50 (Rattus norvegicus [24]): inactive; ED50 (Rattus norvegicus [25]): Weak activity; ED50 (Rattus norvegicus [26]): Weak activity
CCCN(CCC)C1CCc2ccc3[nH]cc(Cl)c3c2C1 (centres undefined)	3.7	5.78	5.85	1.4	–	5.43	12.6	1.4	317	5.86	1.7	–	–	–	pED50 (Rattus norvegicus [5]): 5.47; ED50 (Rattus norvegicus [6]): 3.4 µmol/kg; ED50 (Rattus norvegicus [27]): Weak activity
CCCN(CCC)[C@@H]1CCc2ccc3[nH]cc(C#N)c3c2C1	1.65	7.44	6.85	0.14	–	5.78	2.7	0.092	419	7.03	0.036	–	–	–	ED50 (Rattus norvegicus [28]): inactive; ED50 (Rattus norvegicus [29]): inactive
